Experimental data: ChEMBL document CHEMBL4321796, “Proteolysis Targeting Chimeras for the Selective Degradation of Mcl-1/Bcl-2 Derived from Nonselective Target Binding Ligands” (J Med Chem, 2019)
pIC50: −log10 of the molar value. The source made the active and inactive calls. No cut-off for these calls is given here.

Assays:
[1] = target: Protein cereblon/E3 ubiquitin-protein ligase Mdm2 (Homo sapiens) (UniProt Q00987+Q96SW2); experiment: Induction of CRBN-mediated MDM2 degradation in human HeLa cells at 10 uM incubated for 12 hrs by Western blot analysis; type: cell-based
Sequence of Protein cereblon/E3 ubiquitin-protein ligase Mdm2 (Homo sapiens) (Q00987 whole entry, looked up): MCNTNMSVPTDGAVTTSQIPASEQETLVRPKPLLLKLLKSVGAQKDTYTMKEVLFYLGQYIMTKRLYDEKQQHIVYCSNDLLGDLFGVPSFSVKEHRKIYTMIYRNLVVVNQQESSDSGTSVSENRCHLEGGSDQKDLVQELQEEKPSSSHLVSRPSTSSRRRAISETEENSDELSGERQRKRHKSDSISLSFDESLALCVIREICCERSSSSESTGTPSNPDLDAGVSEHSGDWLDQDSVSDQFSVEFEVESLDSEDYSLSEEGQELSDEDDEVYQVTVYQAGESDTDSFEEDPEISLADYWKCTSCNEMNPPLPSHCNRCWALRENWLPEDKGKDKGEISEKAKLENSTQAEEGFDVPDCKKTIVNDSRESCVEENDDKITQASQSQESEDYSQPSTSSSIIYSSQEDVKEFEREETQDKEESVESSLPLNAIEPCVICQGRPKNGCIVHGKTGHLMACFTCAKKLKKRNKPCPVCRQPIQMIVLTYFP
Sequence of Protein cereblon/E3 ubiquitin-protein ligase Mdm2 (Homo sapiens) (Q96SW2 whole entry, looked up): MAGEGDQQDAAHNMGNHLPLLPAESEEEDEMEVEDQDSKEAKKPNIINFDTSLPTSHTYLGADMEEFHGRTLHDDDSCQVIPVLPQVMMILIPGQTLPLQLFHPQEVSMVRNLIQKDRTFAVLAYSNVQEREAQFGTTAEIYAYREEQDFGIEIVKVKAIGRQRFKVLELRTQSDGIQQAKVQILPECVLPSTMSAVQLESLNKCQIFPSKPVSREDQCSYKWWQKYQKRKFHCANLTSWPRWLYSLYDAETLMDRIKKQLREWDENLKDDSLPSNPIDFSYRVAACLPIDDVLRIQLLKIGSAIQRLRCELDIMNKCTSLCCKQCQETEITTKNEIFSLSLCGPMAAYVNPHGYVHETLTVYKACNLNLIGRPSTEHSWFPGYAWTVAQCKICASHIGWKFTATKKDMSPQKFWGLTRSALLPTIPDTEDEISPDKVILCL

[2] = target: Protein cereblon/Bcl-2-like protein 1 (Homo sapiens) (UniProt Q07817+Q96SW2); experiment: Induction of CRBN-mediated Bcl-xl degradation in human HeLa cells at 10 uM incubated for 12 hrs by Western blot analysis; type: cell-based
Sequence of Protein cereblon/Bcl-2-like protein 1 (Homo sapiens) (Q07817 whole entry, looked up, the tested form may be a part): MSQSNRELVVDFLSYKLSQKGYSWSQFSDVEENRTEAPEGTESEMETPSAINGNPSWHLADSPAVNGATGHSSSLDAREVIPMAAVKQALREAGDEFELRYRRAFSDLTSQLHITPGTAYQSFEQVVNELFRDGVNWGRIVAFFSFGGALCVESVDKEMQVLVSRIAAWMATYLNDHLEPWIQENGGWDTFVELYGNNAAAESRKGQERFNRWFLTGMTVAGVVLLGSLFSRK
Sequence of Protein cereblon/Bcl-2-like protein 1 (Homo sapiens) (Q96SW2 whole entry, looked up, the tested form may be a part): as the sequence (Q96SW2 whole entry, looked up) above

[3] = target: Induced myeloid leukemia cell differentiation protein Mcl-1 (Homo sapiens, UniProt Q07820); experiment: Inhibition of biotinylated Bim peptide (81 to 106 residues) binding to His-tagged human Mcl-1 expressed in Escherichia coli BL21 (DE3) cells preincubated for 1 hr followed by biotinylated Bim peptide addition measured after 2 hrs by ELISA
Sequence of Induced myeloid leukemia cell differentiation protein Mcl-1 (Q07820 whole entry, the tested form may be a part): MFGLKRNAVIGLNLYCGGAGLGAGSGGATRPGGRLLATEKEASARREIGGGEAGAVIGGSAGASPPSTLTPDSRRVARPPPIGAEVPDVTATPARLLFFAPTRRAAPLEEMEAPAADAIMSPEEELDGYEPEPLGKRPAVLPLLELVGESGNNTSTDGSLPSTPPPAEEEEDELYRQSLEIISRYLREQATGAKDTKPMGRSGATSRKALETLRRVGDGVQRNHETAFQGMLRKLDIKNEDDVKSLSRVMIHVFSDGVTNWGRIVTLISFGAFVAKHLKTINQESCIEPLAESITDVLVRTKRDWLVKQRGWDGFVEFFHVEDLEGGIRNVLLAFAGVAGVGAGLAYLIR
In short: (§1)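 Inhibitor serially diluted (100–0.1 µM) from 10 mM DMSO stock, preincubated 1 h with 200 nM His-tagged protein in PBS (final DMSO 4%), then added 2 h to streptavidin plates holding biotin-Bim (plated at 0.09 mg/mL). Incubations at 4 °C. Detection with HRP anti-His, TMB 30 min, H2SO4 stop, A450. IC50 averaged from three independent experiments, with SD.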

[4] = target: Apoptosis regulator Bcl-2 (Homo sapiens, UniProt P10415); experiment: Inhibition of biotinylated Bim peptide (81 to 106 residues) binding to His-tagged human Bcl-2 expressed in Escherichia coli BL21 (DE3) cells preincubated for 1 hr followed by biotinylated Bim peptide addition measured after 2 hrs by ELISA; in short: as §1
Sequence of Apoptosis regulator Bcl-2 (P10415 whole entry, the tested form may be a part): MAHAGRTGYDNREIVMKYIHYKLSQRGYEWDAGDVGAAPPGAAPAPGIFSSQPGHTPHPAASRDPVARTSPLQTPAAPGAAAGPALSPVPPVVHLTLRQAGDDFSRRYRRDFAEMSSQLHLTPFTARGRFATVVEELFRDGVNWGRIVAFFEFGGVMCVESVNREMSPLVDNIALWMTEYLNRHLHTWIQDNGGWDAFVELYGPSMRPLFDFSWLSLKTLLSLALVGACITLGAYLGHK

[5] = target: T1, Protein cereblon/Induced myeloid leukemia cell differentiation protein Mcl-1 (Homo sapiens, UniProt Q07820+Q96SW2); experiment: Induction of CRBN-mediated Mcl-1 degradation in human HeLa cells assessed as relative abundance at 10 uM after 12 hrs by Western blot analysis (reference value: 1); type: cell-based
T1 sequence (Q07820 whole entry, looked up): as the sequence (Q07820 whole entry, the tested form may be a part) above
T1 sequence (Q96SW2 whole entry, looked up): as the sequence (Q96SW2 whole entry, looked up) above

[6] = target: T1, Protein cereblon/Induced myeloid leukemia cell differentiation protein Mcl-1; experiment: Induction of CRBN-mediated Mcl-1 degradation in human HeLa cells assessed as relative abundance at 1 uM after 12 hrs by Western blot analysis (reference value: 1); type: cell-based
[7] = target: T2, Protein cereblon/Apoptosis regulator Bcl-2 (Homo sapiens, UniProt P10415+Q96SW2); experiment: Induction of CRBN-mediated Bcl-2 degradation in human HeLa cells assessed as relative abundance at 10 uM after 12 hrs by Western blot analysis (reference value: 1); type: cell-based
Target sequence in this assay (P10415 whole entry, looked up): as the sequence (P10415 whole entry, the tested form may be a part) above
Target sequence in this assay (Q96SW2 whole entry, looked up): as the sequence (Q96SW2 whole entry, looked up) above

[8] = target: T2, Protein cereblon/Apoptosis regulator Bcl-2; experiment: Induction of CRBN-mediated Bcl-2 degradation in human HeLa cells assessed as relative abundance at 1 uM after 12 hrs by Western blot analysis (reference value: 1); type: cell-based
Target sequence in this assay (P10415 whole entry, looked up): as the sequence (P10415 whole entry, the tested form may be a part) above
Target sequence in this assay (Q96SW2 whole entry, looked up): as the sequence (Q96SW2 whole entry, looked up) above

[9] = target: T2, Protein cereblon/Apoptosis regulator Bcl-2; experiment: Induction of CRBN-mediated Bcl-2 degradation in human HeLa cells after 12 hrs by Western blot analysis; type: cell-based
Target sequence in this assay (P10415 whole entry, looked up): as the sequence (P10415 whole entry, the tested form may be a part) above
Target sequence in this assay (Q96SW2 whole entry, looked up): as the sequence (Q96SW2 whole entry, looked up) above

[10] = target: T2, Protein cereblon/Apoptosis regulator Bcl-2; experiment: Induction of CRBN-mediated Bcl-2 degradation in human HeLa cells assessed as reduction in Bcl-2 level at 1 uM after 12 hrs by Western blot analysis relative to control; type: cell-based; set-up: scale not given: the % may be the effect or the level left
Target sequence in this assay (P10415 whole entry, looked up): as the sequence (P10415 whole entry, the tested form may be a part) above
Target sequence in this assay (Q96SW2 whole entry, looked up): as the sequence (Q96SW2 whole entry, looked up) above

[11] = target: T2, Protein cereblon/Apoptosis regulator Bcl-2; experiment: Induction of CRBN-mediated Bcl-2 degradation in human HeLa cells assessed as reduction in Bcl-2 level at 10 uM after 12 hrs by Western blot analysis relative to control; type: cell-based; set-up: scale not given: the % may be the effect or the level left
Target sequence in this assay (P10415 whole entry, looked up): as the sequence (P10415 whole entry, the tested form may be a part) above
Target sequence in this assay (Q96SW2 whole entry, looked up): as the sequence (Q96SW2 whole entry, looked up) above

[12] = target: T2, Protein cereblon/Apoptosis regulator Bcl-2; experiment: Induction of CRBN-mediated Bcl-2 degradation in human HeLa cells assessed as relative abundance at 3 uM after 12 hrs by Western blot analysis (reference value: 1); type: cell-based
Target sequence in this assay (P10415 whole entry, looked up): as the sequence (P10415 whole entry, the tested form may be a part) above
Target sequence in this assay (Q96SW2 whole entry, looked up): as the sequence (Q96SW2 whole entry, looked up) above

[13] = target: T2, Protein cereblon/Apoptosis regulator Bcl-2; experiment: Induction of CRBN-mediated Bcl-2 degradation in human HeLa cells assessed as relative abundance at 0.3 uM after 12 hrs by Western blot analysis (reference value: 1); type: cell-based
[14] = target: T1, Protein cereblon/Induced myeloid leukemia cell differentiation protein Mcl-1; experiment: Induction of CRBN-mediated Mcl-1 degradation in human HeLa cells assessed as relative abundance at 0.1 uM after 12 hrs by Western blot analysis (reference value: 1); type: cell-based
[15] = target: T2, Protein cereblon/Apoptosis regulator Bcl-2; experiment: Induction of CRBN-mediated Bcl-2 degradation in human HeLa cells assessed as relative abundance at 0.1 uM after 12 hrs by Western blot analysis (reference value: 1); type: cell-based
[16] = target: T1, Protein cereblon/Induced myeloid leukemia cell differentiation protein Mcl-1; experiment: Induction of CRBN-mediated Mcl-1 degradation in human HeLa cells assessed as relative abundance at 0.3 uM after 12 hrs by Western blot analysis (reference value: 1); type: cell-based
[17] = target: T1, Protein cereblon/Induced myeloid leukemia cell differentiation protein Mcl-1; experiment: Induction of CRBN-mediated Mcl-1 degradation in human HeLa cells assessed as relative abundance at 3 uM after 12 hrs by Western blot analysis (reference value: 1); type: cell-based
[18] = target: T1, Protein cereblon/Induced myeloid leukemia cell differentiation protein Mcl-1; experiment: Induction of CRBN-mediated Mcl-1 degradation in human HeLa cells assessed as relative abundance at 10 uM measured at 2 hrs by Western blot analysis (reference value: 1); type: cell-based
In short: (§2)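 HeLa cells in DMEM with 10% FBS, exposed to 10 µM compound over a 0–24 h time course. Mcl-1 and Bcl-2 detected by immunoblot (NP-40 lysis, BCA-equalized SDS-PAGE, PVDF, ECL) and quantified relative to DMSO control; mean ± s.d., n=3 independent samples.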

[19] = target: T2, Protein cereblon/Apoptosis regulator Bcl-2; experiment: Induction of CRBN-mediated Bcl-2 degradation in human HeLa cells at 10 uM by Western blot analysis; type: cell-based; conditions: TDE = time-dependent effect
[20] = target: T1, Protein cereblon/Induced myeloid leukemia cell differentiation protein Mcl-1; experiment: Induction of CRBN-mediated Mcl-1 degradation in human HeLa cells assessed as relative abundance at 10 uM measured at 4 hrs by Western blot analysis (reference value: 1); type: cell-based; in short: as §2
[21] = target: T1, Protein cereblon/Induced myeloid leukemia cell differentiation protein Mcl-1; experiment: Induction of CRBN-mediated Mcl-1 degradation in human HeLa cells assessed as relative abundance at 10 uM measured at 8 hrs by Western blot analysis (reference value: 1); type: cell-based; in short: as §2
[22] = target: T2, Protein cereblon/Apoptosis regulator Bcl-2; experiment: Induction of CRBN-mediated Bcl-2 degradation in human HeLa cells assessed as relative abundance at 10 uM measured at 20 hrs by Western blot analysis (reference value: 1); type: cell-based; in short: as §2
[23] = target: T1, Protein cereblon/Induced myeloid leukemia cell differentiation protein Mcl-1; experiment: Induction of CRBN-mediated Mcl-1 degradation in human HeLa cells assessed as relative abundance at 10 uM measured at 16 hrs by Western blot analysis (reference value: 1); type: cell-based; in short: as §2
[24] = target: T1, Protein cereblon/Induced myeloid leukemia cell differentiation protein Mcl-1; experiment: Induction of CRBN-mediated Mcl-1 degradation in human HeLa cells assessed as relative abundance at 10 uM measured at 20 hrs by Western blot analysis (reference value: 1); type: cell-based; in short: as §2
[25] = target: T1, Protein cereblon/Induced myeloid leukemia cell differentiation protein Mcl-1; experiment: Induction of CRBN-mediated Mcl-1 degradation in human HeLa cells assessed as relative abundance at 10 uM measured at 24 hrs by Western blot analysis (reference value: 1); type: cell-based; in short: as §2
[26] = target: T2, Protein cereblon/Apoptosis regulator Bcl-2; experiment: Induction of CRBN-mediated Bcl-2 degradation in human HeLa cells assessed as relative abundance at 10 uM measured at 2 hrs by Western blot analysis (reference value: 1); type: cell-based; in short: as §2
[27] = target: T2, Protein cereblon/Apoptosis regulator Bcl-2; experiment: Induction of CRBN-mediated Bcl-2 degradation in human HeLa cells assessed as relative abundance at 10 uM measured at 4 hrs by Western blot analysis (reference value: 1); type: cell-based; in short: as §2
[28] = target: T2, Protein cereblon/Apoptosis regulator Bcl-2; experiment: Induction of CRBN-mediated Bcl-2 degradation in human HeLa cells assessed as relative abundance at 10 uM measured at 8 hrs by Western blot analysis (reference value: 1); type: cell-based; in short: as §2
[29] = target: T2, Protein cereblon/Apoptosis regulator Bcl-2; experiment: Induction of CRBN-mediated Bcl-2 degradation in human HeLa cells assessed as relative abundance at 10 uM measured at 16 hrs by Western blot analysis (reference value: 1); type: cell-based; in short: as §2
[30] = target: T2, Protein cereblon/Apoptosis regulator Bcl-2; experiment: Induction of CRBN-mediated Bcl-2 degradation in human HeLa cells assessed as relative abundance at 10 uM measured at 24 hrs by Western blot analysis (reference value: 1); type: cell-based; in short: as §2
[31] = target: T2, Protein cereblon/Apoptosis regulator Bcl-2; experiment: Induction of CRBN-mediated Bcl-2 degradation in human HeLa cells measured at 12 hrs by Western blot analysis; type: cell-based
Target sequence in this assay (P10415 whole entry): as the sequence (P10415 whole entry, the tested form may be a part) above
Target sequence in this assay (Q96SW2 whole entry): as the sequence (Q96SW2 whole entry, looked up) above

HeLa = experiment: Induction of CRBN-mediated tubulin degradation in human HeLa cells at 10 uM incubated for 12 hrs by Western blot analysis; type: cell-based
In short: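 HeLa cells (DMEM, 10% FBS, 37 °C, 5% CO2) treated 12 h with compound (10 µM, or 0–10 µM gradient; time course 0–24 h at 10 µM). Lysis in NP-40 buffer with protease inhibitors, equal protein loaded for SDS-PAGE and immunoblotting. Bands quantified relative to DMSO control. n=3 independent samples.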

[32] = target: T2, Protein cereblon/Apoptosis regulator Bcl-2; experiment: Induction of CRBN-mediated Bcl-2 degradation in human HeLa cells at 10 uM pretreated with proteasome inhibitor MG-132 followed by compound addition by Western blot analysis; type: cell-based
[33] = target: T2, Protein cereblon/Apoptosis regulator Bcl-2; experiment: Induction of CRBN-mediated Bcl-2 degradation in human HeLa cells at 10 uM pretreated with Bcl-2 inhibitor Nap-1 followed by compound addition by Western blot analysis; type: cell-based
[34] = target: T2, Protein cereblon/Apoptosis regulator Bcl-2; experiment: Induction of CRBN-mediated Bcl-2 degradation in human HeLa cells at 10 uM pretreated with CRBN inhibitor pomalidomide followed by compound addition by Western blot analysis; type: cell-based
[35] = target: T2, Protein cereblon/Apoptosis regulator Bcl-2; experiment: Protac activity at CRBN/Bcl-2 in human HeLa cell lysates assessed as ternary complex formation by Western blot analysis based pull-down assay; type: subcellular; conditions: Lysate
In short: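 HeLa lysate (25×10^6 cells, 1% Triton X-100 IP buffer), 1 mg total protein, incubated overnight with 1 µg CRBN antibody across a compound concentration gradient. Capture on protein A+G agarose, three Triton washes, boiled in loading buffer. Mcl-1, Bcl-2 and CRBN detected by immunoblotting. n=3 independent samples.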

[36] = target: T2, Protein cereblon/Apoptosis regulator Bcl-2; experiment: Induction of CRBN-mediated Bcl-2 degradation in human HeLa cells by Western blot analysis; type: cell-based

`O=C(CCCCC(=O)NCCN1C(=O)c2cccc3c(Sc4ccc(Br)cc4)ccc(c23)C1=O)NCCOCCOCCNc1cccc2c1C(=O)N(C1CCC(=O)NC1=O)C2=O` (configuration not stated) was tested, and the Activity [1] was “inactive”, the Activity [2] was “inactive” and the pIC50 [3] was 4.93. The pIC50 [4] was 5.31, the fold change (FC) [5] was 0.9 to 1 and the fold change (FC) [6] was 1. For the same compound, the fold change (FC) [7] was 0.1, the fold change (FC) [8] was 0.9 and the Activity [9] was “Dose-dependent effect”. The Activity [10] was 10%, the Activity [11] was 90% and the fold change (FC) [12] was 0.5. The fold change (FC) [13] was 0.9, the fold change (FC) [14] was 1 and the fold change (FC) [15] was 1. The fold change (FC) [16] was 1, the fold change (FC) [17] was 1.2 and the fold change (FC) [18] was 1.1. For the same compound, the Activity [19] was “Tde”, the fold change (FC) [20] was 1 and the fold change (FC) [21] was 1. It also gave a fold change (FC) [22] of 1, a fold change (FC) [23] of 1.1 and a fold change (FC) [24] of 1. For the same compound, the fold change (FC) [25] was 0.8, the fold change (FC) [26] was 0.8 and the fold change (FC) [27] was 0.6. It also gave a fold change (FC) [28] of 0.3, a fold change (FC) [29] of 0.7 and a fold change (FC) [30] of 1. The DC50 [31] was 3 µM, the Activity (HeLa) was “inactive” and the Activity [32] was “inactive”. For the same compound, the Activity [33] was “inactive”, the Activity [34] was “inactive” and the Activity [35] was “Dose-dependent effect”.
With `CN1C(=O)CCC(N2C(=O)c3cccc(NCCOCCOCCNC(=O)CCCCC(=O)NCCN4C(=O)c5cccc6c(Sc7ccc(Br)cc7)ccc(c56)C4=O)c3C2=O)C1=O` (configuration not stated) the Activity [36] was “inactive”.
